Screening results as filed in PubChem.
IDH1 R132H inh = inhibitors of IDH1 R132H reductase, primary screen, biochemical, plate reader, single point. diaphorase/resazurin fluorescence, 60 min. inhibition, % at 10 µM. 0.18% of 70,000 active; in the data active = inhibition above about 34%;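 note: 0% = DMSO and 100% = no enzyme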
Target sequence (O75874 whole entry R132H): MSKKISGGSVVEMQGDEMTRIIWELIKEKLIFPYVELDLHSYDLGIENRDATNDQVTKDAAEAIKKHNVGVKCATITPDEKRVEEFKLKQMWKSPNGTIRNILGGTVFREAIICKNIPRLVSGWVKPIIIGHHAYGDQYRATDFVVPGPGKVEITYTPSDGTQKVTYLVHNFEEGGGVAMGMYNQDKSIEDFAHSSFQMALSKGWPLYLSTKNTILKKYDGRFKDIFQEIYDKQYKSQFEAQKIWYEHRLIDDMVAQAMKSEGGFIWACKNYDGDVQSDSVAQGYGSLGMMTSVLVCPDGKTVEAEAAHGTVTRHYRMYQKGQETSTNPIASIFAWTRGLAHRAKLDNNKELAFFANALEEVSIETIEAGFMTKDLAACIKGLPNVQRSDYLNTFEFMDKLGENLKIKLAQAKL
T cruzi growth = T. cruzi intracellular proliferation inhibitors, primary screen, cell-based, beta-gal Tulahuen parasites, NIH3T3 host, luminescence; T. cruzi beta-gal in NIH3T3, GalScreen luminescence, 90 h; inhibition, % at 8.34 µM; 5.9% of 77,000 active; AID 624255, 2012;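 active = mean inhibition above about 93%, with at least 55% of replicates each passing it, limit read from the data, passing the limit was not always enough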
KDM4C inh = inhibitors of GASC-1 (KDM4C) histone demethylase, primary screen, biochemical, single concentration HTS. inhibition, % at 12.5 µM. Lysine-specific demethylase 4C (Homo sapiens), Q9H3R0. 0.15% of 96,000 active. GST-KDM4C 2-372, H3K9me3 peptide, LANCE TR-FRET;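 active = mean replicate inhibition above about 25%, with at least 55% of replicates also reaching it, limit read from the data, passing the limit was not always enough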
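Material: GST-tagged GASC-1 (JMJD2C) catalytic fragment, aa 2-372 / Quantity: enzyme final amount 10 nM / Medium: HEPES buffer, pH 7.5, plus ascorbate / Doses: one test concentration per compound / Incubation: 30 min reaction, 60 min detection, RT / Measured by: LANCE TR-FRET / Read-out: inhibition from TR-FRET ratio decrease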
Pf Dd2 inh = P. falciparum Dd2 growth inhibitors, primary screen, SYBR Green fluorescence, single dose replicates | 72 h; hits give low values | activity change, % at 10 µM | 2.3% of 94,000 active | AID 1159554, 2015; in the data active = activity change below about -80%
* hit, by the source's call. In the library only some 5.9% were active in any assay of this set; here they are far more common.

What do the screens show for `COc1ccc(S(=O)(=O)Nc2ccc3c(c2)C(=O)N([C@@H](C)CO)C[C@H](C)[C@H](CN(C)C(=O)Nc2cccc4ccccc24)OCCCC[C@@H](C)O3)cc1`?
IDH1 R132H inh: -2; KDM4C inh: -1; Pf Dd2 inh: -82*

What do the screens show for `Cc1nc(SCC(=O)c2cc3ccccc3oc2=O)c(C#N)c(C)c1C`?
IDH1 R132H inh: 1

How did C[C@@H]1CN([C@@H](C)CO)C(=O)Cc2cc(NC(=O)Nc3cccc4ccccc34)ccc2O[C@@H]1CN(C)CC1CC1 do in these assays?
IDH1 R132H inh: 1; T cruzi growth: 36; KDM4C inh: -1; Pf Dd2 inh: -85*

What do the screens show for `COc1ccc(NC(=O)Nc2cccc3c2O[C@H](CN(C)Cc2ccc(C(=O)Nc4ccccc4N)cc2)[C@H](C)CN([C@@H](C)CO)C3=O)cc1`?
KDM4C inh: -2; Pf Dd2 inh: -94*

Results for Cc1ccc(OCCCn2cnc3ccccc3c2=O)c([N+](=O)[O-])c1 ?
IDH1 R132H inh: 1

How did C[C@@H]1CCCCO[C@@H](CN(C)S(=O)(=O)c2ccc(Cl)cc2)[C@@H](C)CN([C@H](C)CO)C(=O)c2cc(NC(=O)Nc3ccccc3)ccc2O1 do in these assays?
IDH1 R132H inh: 1; T cruzi growth: -7; KDM4C inh: -1; Pf Dd2 inh: -84*

Results for O=C(O)CN(c1cc(Cl)cc(Cl)c1)S(=O)(=O)c1ccccc1 ?
IDH1 R132H inh: 0

Results for CCc1cnc(N2[C@H](C#N)[C@H](c3ccc(C#CCC4CCCC4)cc3)[C@H]2CO)s1 ?
T cruzi growth: 95; KDM4C inh: -4; Pf Dd2 inh: -29

What do the screens show for `C[C@H](CO)N1C[C@H](C)[C@H](CN(C)C(=O)Nc2ccccc2)Oc2ncc(-c3cccc(C(F)(F)F)c3)cc2C1=O`?
T cruzi growth: 91; KDM4C inh: -1; Pf Dd2 inh: -26

Results for CN1C(=O)c2cc(NC(=O)Nc3ccccc3Cl)ccc2OC[C@H]2O[C@@H](CC(=O)O)CC[C@@H]21 ?
T cruzi growth: 14; KDM4C inh: 49*; Pf Dd2 inh: 5

How did Cc1ccc(S(=O)(=O)N(C)C[C@@H]2OCCCC[C@@H](C)Oc3ccc(NS(=O)(=O)c4cccs4)cc3C(=O)N([C@H](C)CO)C[C@@H]2C)cc1 do in these assays?
T cruzi growth: 61; KDM4C inh: 0; Pf Dd2 inh: -56

Results for C[C@H](CO)N1C[C@H](C)[C@H](CN(C)Cc2ccc(Oc3ccccc3)cc2)Oc2ccc(NC(=O)Cc3cn(C)c4ccccc34)cc2CC1=O ?
T cruzi growth: 36; KDM4C inh: -1; Pf Dd2 inh: -83*

Results for COc1ccc(NC(=O)Nc2cccc3c2O[C@H](CN(C)Cc2ccc(-c4ccccc4)cc2)[C@H](C)CN([C@@H](C)CO)C3=O)cc1 ?
T cruzi growth: 90; KDM4C inh: -3; Pf Dd2 inh: -42

Results for COc1cccc(S(=O)(=O)N(C)C[C@@H]2Oc3ncc(C#CCC(C)C)cc3C(=O)N([C@H](C)CO)C[C@@H]2C)c1 ?
T cruzi growth: -22; KDM4C inh: -1; Pf Dd2 inh: -15

Results for C[C@H](CO)N1C[C@H](C)[C@@H](CN(C)Cc2ccc3c(c2)OCO3)Oc2ccc(NC(=O)Nc3ccccc3)cc2CC1=O ?
IDH1 R132H inh: 0; T cruzi growth: 60; KDM4C inh: 3; Pf Dd2 inh: -83*

Results for O=C(O)Cn1c(=O)n(CC(=O)O)c2ccccc21 ?
IDH1 R132H inh: 5

How did COc1ccc2c3c([nH]c2c1)[C@H](CO)N(S(=O)(=O)c1ccc(C)cc1)CC31CCN(C(=O)Cc2cccnc2)CC1 do in these assays?
Pf Dd2 inh: -86*

Results for C[C@@H]1CN([C@@H](C)CO)C(=O)c2c(c3ccccc3n2C)-c2ccccc2CO[C@H]1CN(C)Cc1ccc2c(c1)OCO2 ?
KDM4C inh: 0; Pf Dd2 inh: -83*

What do the screens show for `CC(C)NC(=O)Nc1cccc2c1O[C@H](CN(C)C(=O)Nc1ccc(C(F)(F)F)cc1)[C@H](C)CN([C@@H](C)CO)C2=O`?
T cruzi growth: 4; KDM4C inh: -2; Pf Dd2 inh: -85*

What do the screens show for `COc1ccc(S(=O)(=O)N(C)C[C@H]2OCCCC[C@H](C)Oc3ccc(NC(=O)Nc4ccc(C(F)(F)F)cc4)cc3C(=O)N([C@H](C)CO)C[C@@H]2C)cc1`?
T cruzi growth: 87; KDM4C inh: -1; Pf Dd2 inh: -62

Results for COc1ccc(NC(=O)N(C)C[C@H]2OCCCC[C@@H](C)Oc3ccc(NC(=O)Nc4ccc(C(F)(F)F)cc4)cc3C(=O)N([C@H](C)CO)C[C@H]2C)cc1 ?
T cruzi growth: 116*; KDM4C inh: 1; Pf Dd2 inh: -83*

What do the screens show for `O=C(CN1CCOCC1)N1CCCCN2[C@H](CO)[C@@H](c3ccc(C#Cc4ccccc4F)cc3)[C@@H]2C1`?
T cruzi growth: -3; KDM4C inh: 2; Pf Dd2 inh: -43

Results for CCCN(C)C[C@H]1OCCCC[C@H](C)Oc2ccc(NS(=O)(=O)c3ccc(OC)cc3)cc2C(=O)N([C@H](C)CO)C[C@H]1C ?
IDH1 R132H inh: 0; T cruzi growth: 82; KDM4C inh: 1; Pf Dd2 inh: -86*

Results for Cc1noc(C)c1NC(=O)Nc1ccc2c(c1)C(=O)N([C@H](C)CO)C[C@@H](C)[C@H](CN(C)C(=O)Nc1ccc(C(F)(F)F)cc1)OCCCC[C@H](C)O2 ?
IDH1 R132H inh: 1; T cruzi growth: 40; KDM4C inh: -3; Pf Dd2 inh: -84*

What do the screens show for `CCOc1ccc(OCC(=O)Nc2sc3c(c2C(N)=O)CCC(C)C3)cc1` (stereo not given)?
IDH1 R132H inh: 0

How did CCc1cccc(-n2c(-c3ccco3)nc3c(cnn3-c3ccccc3Cl)c2=O)c1 do in these assays?
IDH1 R132H inh: 46*

How did CCNC(=O)[C@H]1[C@H](CO)[C@H]2Cn3c(ccc(C4=CCCCC4)c3=O)[C@H]2N1C(=O)CC1CC1 do in these assays?
T cruzi growth: 11; KDM4C inh: 5; Pf Dd2 inh: -5

What do the screens show for `Oc1c(C(Nc2ccccn2)c2ccccn2)cc(Cl)c2cccnc12` (stereo not given)?
IDH1 R132H inh: 1

How did O=C(c1ccc2c(c1)OCO2)N1CCCCN2[C@H](C1)[C@@H](c1ccc(-c3ccccc3)cc1)[C@@H]2CO do in these assays?
T cruzi growth: 88; KDM4C inh: 0; Pf Dd2 inh: 3
